In ChEMBL document CHEMBL1123533, “Anticonvulsant activity of piperidinol and (dialkylamino)alkanol esters” (J Med Chem, 1986):

How the values were obtained:
[1] = organism: Mus musculus; test: Antiepileptic (anticonvulsant) activity in mice through maximal electroshock seizure (MES) assay; format: functional, organism-based
Method in brief: (§1)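 Mice dosed at 30, 100 and 300 mg/kg and tested 30 min after administration. Seizures were evoked by 60-cycle AC, 50 mA, delivered for 0.2 s through corneal electrodes, with saline instilled in the eye first. Protection means abolition of the hind limb tonic extension. MES ED50 was quantified on select compounds.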

[2] = Inhibition of [3H]BTX binding to guinea pig voltage-dependent sodium channel
[3] = tested on: Mus musculus; test: Antiepileptic (anticonvulsant) activity in mice through maximal electroshock seizure (MES) assay; No anticonvulsant activity at 300 mg/kg; format: functional, organism-based; design: dose 300 mg/kg; method in brief: as §1
[4] = Inhibition of [3H]BTX binding to guinea pig voltage-dependent sodium channel; remark: listed apart in the source
[5] = target: T1, GABA-A receptor; anion channel (Homo sapiens) (UniProt P14867+P47870+P18507+P28472+P48169+Q99928+Q9UN88+P34903+O00591+O14764+Q8N1C3+P18505+P78334+P47869+P31644+Q16445); test: Inhibition of [3H]TBPS binding to GABA-A receptor at 100 uM; format: protein-complex assay
Method in brief: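 Rat cerebral cortical membranes, about 1000 μg protein, in 50 mM Tris-citrate pH 7.5 containing 200 mM NaCl with 2 nM [35S]TBPS. Incubated 90 min at 23 °C, test compound at 100 μM. Picrotoxin 10 μM defined nonspecific binding. Ended by rapid filtration with one buffer wash, and filter radioactivity was counted.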

[6] = target: T1, GABA-A receptor; anion channel (Homo sapiens); test: Binding of [3H]- muscimol radioligand against GABA receptor/chloride channel complex at 100 uM; format: protein-complex assay
Method in brief: (§2)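 Rat brain membranes, about 1000 μg protein, in 50 mM Tris-citrate pH 7.1 with 5 nM [3H]muscimol. Incubated 30 min at 0 °C, test compound at 100 μM. Nonspecific binding was defined with 100 μM GABA. Bound ligand was separated by rapid filtration with one buffer wash, and filter radioactivity was counted.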

[7] = target: T1, GABA-A receptor; anion channel (Homo sapiens); test: Binding of [3H]- Diazepam radioligand against GABA receptor/chloride channel complex at 100 uM; format: protein-complex assay
Method in brief: (§3)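 Rat cerebral cortical membranes, about 1000 μg protein, in 50 mM Tris pH 7.4. Incubated with 5 nM [3H]diazepam for 30 min at 0 °C, test compound at 100 μM. Nonspecific binding was defined with 10 μM clonazepam. Ended by rapid filtration with one buffer wash, and retained radioactivity was counted.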

[8] = target: T1, GABA-A receptor; anion channel (Homo sapiens); test: Binding of [3H]- TBPS radioligand against Gamma-aminobutyric acid receptor at 100 uM; format: protein-complex assay
[9] = Inhibition of [3H]BTX binding to guinea pig voltage-dependent sodium channel; remark: listed apart in the source
[10] = target: T1, GABA-A receptor; anion channel (Homo sapiens); test: Inhibition of [3H]muscimol binding to GABA-A receptor at 100 uM; format: protein-complex assay; method in brief: as §2
[11] = tested on: Mus musculus; test: Antiepileptic (anticonvulsant) activity in mice through maximal electroshock seizure (MES) assay. No activity at 300 mg/kg; format: functional, organism-based; design: dose 300 mg/kg; method in brief: as §1
[12] = target: Gamma-aminobutyric acid receptor subunit gamma-1 (Rattus norvegicus) (UniProt P23574); test: Inhibition of [3H]- Diazepam binding to Gamma-aminobutyric acid (GABA-A) receptor at 100 uM; method in brief: as §3
Gamma-aminobutyric acid receptor subunit gamma-1 (Rattus norvegicus), sequence (P23574 whole entry): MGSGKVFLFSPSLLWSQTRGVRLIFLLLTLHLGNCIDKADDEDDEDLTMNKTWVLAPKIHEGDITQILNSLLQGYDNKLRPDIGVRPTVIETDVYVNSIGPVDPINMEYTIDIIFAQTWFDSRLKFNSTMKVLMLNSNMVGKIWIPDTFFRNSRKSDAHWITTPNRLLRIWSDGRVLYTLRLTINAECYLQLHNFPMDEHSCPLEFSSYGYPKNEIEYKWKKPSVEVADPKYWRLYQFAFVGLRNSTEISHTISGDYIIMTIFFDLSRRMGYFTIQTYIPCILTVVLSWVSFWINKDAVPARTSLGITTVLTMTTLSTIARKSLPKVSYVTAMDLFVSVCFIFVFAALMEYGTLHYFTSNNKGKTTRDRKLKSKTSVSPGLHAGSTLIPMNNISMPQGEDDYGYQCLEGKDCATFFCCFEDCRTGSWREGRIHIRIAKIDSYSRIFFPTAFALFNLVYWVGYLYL

SMILES	EC50 [1] [mg/kg]	IC50 [2] [µM]	EC50 [3]	other results
CN1C(=O)CC(C)(c2ccccc2)C1=O (configuration not stated) [METHSUXIMIDE]	76	–	–	–
CN1CCC(OC(=O)c2ccc3ccccc3c2)CC1	< 100	> 10	–	–
CN1CCC(OC(=O)c2ccc(-c3ccccc3)cc2)CC1	< 100	10	–	–
COc1ccccc1C(=O)OC1CCN(C)CC1	–	> 10	Not Active	–
CCN(CC)CCCOC(=O)c1ccccc1-c1ccccc1	7.8	–	–	IC50 [4]: 4.6 µM; inhibition [5]: 47%; inhibition [6]: 59%; inhibition [7]: 51%
Cc1ccc(C(=O)OC2CCN(C)CC2)cc1	–	10	Not Active	–
CN1CCC(C)(OC(=O)c2ccccc2CCc2ccccc2)CC1	28	3.2	–	Stimulation [8]: 50%; inhibition [6]: 40%; inhibition [7]: 42%
CN1CCC(OC(=O)c2ccccc2C(=O)c2ccccc2)CC1	–	–	Not Active	Stimulation [8]: 1%; IC50 [9]: > 10 µM; inhibition [6]: 21%; inhibition [7]: 46%
Cc1[nH]c(C)c(C(=O)OC2CCN(C)CC2)c1C	–	> 10	Not Active	–
COc1ccc(C(=O)OC2CCN(C)CC2)cc1OC	–	> 10	Not Active	–
CCN(CC)CC(C)OC(=O)c1ccccc1-c1ccccc1 (configuration not stated)	< 30	6.8	–	–
COc1cccc(C(=O)OC2CCN(C)CC2)c1	< 100	–	–	–
CCC1(c2ccccc2)C(=O)NC(=O)NC1=O [PHENOBARBITAL]	22	–	–	–
Cc1cc(C)c(C(=O)OC2CCN(C)CC2)cc1C	–	> 10	–	inhibition [10]: 57%; Stimulation [8]: 3%; EC50 [11]: 46 mg/kg; inhibition [7]: 37%
CN1CCC(OC(=O)c2ccccc2CCc2ccccc2)CC1	25	5.4	–	inhibition [6]: 27%; inhibition [7]: 50%
CN1CCC(OC(=O)c2ccccc2Br)CC1	–	> 10	Not Active	–
COc1ccc(CCC(=O)OC2CCN(C)CC2)cc1OC	–	> 10	Not Active	–
O=C1NC(=O)C(c2ccccc2)(c2ccccc2)N1 [PHENYTOIN]	9.5	–	–	–
CN1CCC(OC(=O)c2cccc(O)c2)CC1	–	> 10	Not Active	–
CN1CCC(OC(=O)c2ccccc2-c2ccccc2)CC1	12	10	–	–
CCN(CC)CCCOC(=O)c1ccccc1CCc1ccccc1	< 30	6	–	–
CN1CCC(OC(=O)c2ccccc2Cc2ccccc2)CC1	< 30	3.4	–	–
CCN(CC)CCOC(=O)c1ccccc1CCc1ccccc1	< 300	3.9	–	–
CN1CCC(OC(=O)c2ccccc2Oc2ccccc2)CC1	–	3.6	Not Active	–
CCC(=O)OC1CCN(C)CC1	–	–	Not Active	Stimulation [12]: -14%; Stimulation [8]: 9%; IC50 [9]: > 10 µM; inhibition [6]: 10%
CCN(CC)CCOC(=O)c1ccccc1-c1ccccc1	10	7.5	–	inhibition [5]: 4%; inhibition [6]: 31%; inhibition [7]: 26%
CN1CCC(OC(=O)c2ccccc2COc2ccccc2)CC1	26	> 10	–	Stimulation [8]: 37%; inhibition [6]: 35%; inhibition [7]: 37%
CN1CCC(C)(OC(=O)c2ccccc2-c2ccccc2)CC1	–	3.8	Not Active	–
CN1CCC(OC(=O)c2ccc(Cl)cc2)CC1	–	> 10	Not Active	–
